# KCNK3 inh = human KCNK3 channel inhibition, primary screen | B-score at 10 µM | CHO-KCNK3 thallium flux, FluxOR fluorescence; hits give low values | 340,000 tested, 0.84% active | O14649 | AID 602410;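 active = B-score under library mean minus 4 SD, starting fluorescence ratio at most library mean plus 5 SD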;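 note: more negative B-score means stronger inhibition of thallium flux through KCNK3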
# KCNQ1 block = blocks the human KCNQ1 potassium channel; 310,000 tested, 1.3% active; B-score at 10 µM; CHO-K1 KCNQ1, FluxOR thallium flux fluorescence; hits give high values; AID 2642;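 active = compounds whose thallium flux B-score, printed positive for inhibition, exceeds three library SD while starting fluorescence stays within three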;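 note: channel opened by potassium depolarization with thallium stimulus after 20 min compound exposure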
# Target sequence (P51787 whole entry, looked up): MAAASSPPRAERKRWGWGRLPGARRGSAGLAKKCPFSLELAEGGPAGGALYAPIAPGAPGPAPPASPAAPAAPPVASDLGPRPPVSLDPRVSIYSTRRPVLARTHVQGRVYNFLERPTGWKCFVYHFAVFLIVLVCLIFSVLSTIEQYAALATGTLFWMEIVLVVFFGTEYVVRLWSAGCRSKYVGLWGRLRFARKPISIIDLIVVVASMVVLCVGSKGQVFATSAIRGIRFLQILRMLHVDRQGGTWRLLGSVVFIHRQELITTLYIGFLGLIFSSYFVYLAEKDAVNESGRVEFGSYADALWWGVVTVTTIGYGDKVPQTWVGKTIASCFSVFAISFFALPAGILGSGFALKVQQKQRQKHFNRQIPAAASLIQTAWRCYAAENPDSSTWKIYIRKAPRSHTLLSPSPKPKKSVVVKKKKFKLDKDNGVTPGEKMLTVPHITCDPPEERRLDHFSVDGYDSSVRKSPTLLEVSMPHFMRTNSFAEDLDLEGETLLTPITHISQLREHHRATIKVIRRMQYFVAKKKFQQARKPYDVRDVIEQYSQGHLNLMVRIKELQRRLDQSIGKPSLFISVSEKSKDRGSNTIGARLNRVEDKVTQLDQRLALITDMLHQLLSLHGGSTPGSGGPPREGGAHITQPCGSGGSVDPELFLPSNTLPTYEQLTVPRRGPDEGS
# hERG rescue = hERG (human) protection from proarrhythmic block. 310,000 tested, 0.51% active. activation (rescue from dofetilide block), less the hit threshold, % at 10 µM. CHO-hERG, FluxOR thallium flux, dofetilide IC70 present;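 active = activation above the mean of controls blocked by dofetilide plus 5 SD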;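 note: thallium influx through hERG after potassium depolarization seen as dye fluorescence rise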
# KCNK9 block = inhibitors of human KCNK9 two-pore domain potassium channel. 310,000 tested, 1.2% active. Q9NPC2. B-score at 10 µM. HEK293 KCNK9, FluxOR thallium flux fluorescence; hits give low values. AID 488922;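 active = ratio B-score over 3 SD below the library mean, with starting fluorescence within 5 SD of its mean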;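 note: negative B-score means less thallium flux so channel inhibition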
# KCNQ1 act = potentiates or activates the human KCNQ1 potassium channel. AID 2648. P51787. B-score at 10 µM. 310,000 tested, 0.35% active. CHO-K1 KCNQ1, thallium flux FluxOR fluorescence; hits give high values;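 active = fluorescence ratio B-score, a plate-corrected score, at least three library SD, with initial intensity B-score within 5 SD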
#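 Material: CHO-K1 cells stably expressing KCNQ1. Medium: assay buffer for compound exposure, DMSO matched across wells. Reagent: K+/Tl+ depolarizing stimulus. Compound dosing: single-concentration screen. Times: 37 °C overnight plating, 90-min dark dye load, 20-min compound pretreatment. Technique: FluxOR Tl+ flux fluorescence.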
# Kir21 block = inhibitors of mouse Kir2.1 inward-rectifier potassium channel; P35561; HEK293-Kir2.1, FluxOR thallium flux fluorescence; hits give low values; B-score at 10 µM; 310,000 tested, 0.85% active; AID 1672;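 active = fluorescence ratio B-score at or below minus 3 SD of library scores, with starting-brightness B-score within 2 SD, cut at about -4.2 in these data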;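 note: channel flux triggered by added potassium and thallium sulfate stimulus; B-score of peak minus minimum fluorescence over baseline after thallium stimulus; more negative B-score means stronger Kir2.1 block with less thallium influx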
# KCNQ1 block val = human KCNQ1 channel inhibition, validation assay. shares compounds with KCNQ1 block. KCNQ1 cell line, FluxOR thallium flux fluorescence. inhibition, % at 10 µM. 1,600 tested, 93% active;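 active = primary screen active, with duplicate mean exceeding buffer control mean plus 3 SD of buffer wells, cut at about 28% in these data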;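 note: 0% = buffer control ratio and 100% = XE991 inhibitor control ratio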
# CHO Tl flux = counter-screen for KCNQ1 inhibitors: effect in parental CHO cells; shares compounds with KCNQ1 block; parental CHO-K1, FluxOR thallium flux fluorescence ratio; hits give low values; zero means no signal rise above baseline; fluorescence ratio (Tl flux) at 10 µM; 1,600 tested, 21% active;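 active = mean of duplicate thallium-flux fluorescence ratios in parental host cells more than 5 SD below the buffer control mean, cut at about 0.38 in these data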;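 note: ratio is peak minus minimum fluorescence divided by baseline fluorescence; actives read low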
# KCNQ1 APC inh = human KCNQ1 inhibition validated by electrophysiology; 490 tested, 20% active; KCNQ1-CHO cells, automated patch clamp current; calls only at 10 µM; shares compounds with KCNQ1 block; AID 624120;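 active = KCNQ1 current drop exceeding 3 SD of negative control wells, seen in both duplicate runs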;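 note: steady state current during a 2 s step from -80 to +40 mV; negative values mean current inhibition and positive values mean potentiation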
# KCNQ2 inh = selectivity of KCNQ1 inhibitors: inhibition of rat KCNQ2 channel. inhibition, % at 10 µM. 1,600 tested, 71% active. shares compounds with KCNQ1 block. KCNQ2 cells, FluxOR thallium flux fluorescence;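 active = mean percent inhibition of the KCNQ2 thallium signal more than 5 SD above the buffer-only control wells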;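 note: KCNQ2 expressed in CHO cells; 0% = buffer control wells and 100% = XE-991 inhibitor control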
# KCNQ1 KCNE1 spec = human KCNQ1/KCNE1 inhibition in KCNQ1 specificity screen. KCNQ1/KCNE1 cells, FluxOR thallium flux fluorescence. AID 652147. 1,600 tested, 77% active. inhibition, % at 10 µM. shares compounds with KCNQ1 block;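 active = mean percent inhibition of duplicate wells above the buffer-only control mean plus 3 SD of those controls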;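 note: 0% = buffer only wells and 100% = XE-991 inhibitor control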
# Starred values were filed as active, the others as inactive; i = inactive; nt = no result given; + = active, no number. This is a sample that favours compounds with a hit; in the whole collection about 3.7% have one here.
SMILES,KCNK3 inh,KCNQ1 block,hERG rescue,KCNK9 block,KCNQ1 act,Kir21 block,KCNQ1 block val,CHO Tl flux,KCNQ2 inh,KCNQ1 KCNE1 spec,others
O=C(c1cccc(S(=O)(=O)N2CCN(c3ccc(F)cc3)CC2)c1)N1CCCC(C(F)(F)F)C1 (centres undefined),i,6*,-14,i,i,0.92,94*,0.48,89%*,64%*,KCNQ1 APC inh=i
COc1ccc(-c2csc3nc(C)nc(N4CCCCC4)c23)cc1OC,i,6*,-10,i,i,-0.02,54*,0.42,100%*,87%*,
O=C(C1COc2ccccc2O1)N1CCN(Cc2ccc(Br)cc2F)CC1 (centres undefined),i,8*,-7,i,i,0.62,60*,0.48,108%*,80%*,
CC(C)c1ccc(NC(=O)c2cc(S(=O)(=O)NCC3COc4ccccc4O3)ccc2F)cc1 (centres undefined),i,7*,-6,i,i,0.33,95*,0.47,116%*,159%*,KCNQ1 APC inh=i
O=C(Nc1cccc(F)c1)N1CC=C(c2ccc(Cl)cc2)CC1,i,13*,-11,i,i,-0.18,132*,0.44,103%*,168%*,KCNQ1 APC inh=i
CCCn1c(=O)c(C(=O)NCCc2ccc(OC)cc2)c(O)c2ccccc21,i,9*,-1,i,i,-2.8,93*,0.48,91%*,77%*,KCNQ1 APC inh=i
NS(=O)(=O)c1ccc(NCc2ccccc2OCc2ccccc2F)cc1,i,i,-7,i,i,-0.31,nt,nt,nt,nt,
CC(=O)Nc1ccc(NC(=O)Nc2cccc(Cl)c2)cc1,i,i,-7,i,i,2,nt,nt,nt,nt,
Cn1c(CCCOc2ccc(Cl)cc2Cl)nnc1SCC(=O)Nc1cccc(F)c1,i,i,-7,i,i,-0.77,nt,nt,nt,nt,
CCC1CCCCN1C(=O)c1cc(COc2ccc3ncccc3c2)on1 (centres undefined),-9*,12*,-23,i,i,-1.5,124*,0.48,86%*,112%*,
Cc1cccc(C)c1OCC(O)CN(Cc1ccccc1O)C1CCCCC1 (centres undefined),i,7*,-17,i,i,-1.1,94*,0.42,114%*,55%*,KCNQ1 APC inh=+
Cc1c(C(C)(C)O)[nH]c2ccc(C(F)(F)F)cc12,i,i,-5,i,i,1.4,nt,nt,nt,nt,
COc1ccc(C(NC(=O)C2CCCCC2)c2c(O)ccc3ccccc23)cc1 (centres undefined),i,7*,-5,i,i,1.2,82*,0.43,89%*,92%*,
CCCCCCCN1C2=NCCCN2c2ccccc21,i,7*,-15,i,i,-0.57,50*,0.51,i,55%*,
O=C(NC1CCCCC1)C(c1ccc2ncccc2c1)N(Cc1cccs1)C(=O)c1cccs1 (centres undefined),i,i,-7,i,i,-0.75,nt,nt,nt,nt,
CCOC(=O)c1c(CCl)nc2ccccc2c1-c1ccccc1,i,i,-11,i,i,-1.8,nt,nt,nt,nt,
Cc1cc(-c2nc3cc(F)ccc3s2)ccc1N,i,nt,nt,nt,nt,nt,nt,nt,nt,nt,
COC(=O)c1c(NC(=O)CN2CCN(c3ncccn3)CC2)sc(C(N)=O)c1C,i,i,-2,i,i,-1.6,nt,nt,nt,nt,
CN(C)C1=NC[C@H](Cc2ccccc2)N1CC1CCC(C(C)(C)C)CC1 (some centres undefined),i,7*,-7,i,i,-2,98*,0.43,111%*,70%*,
COc1ccc(-c2sc(Nc3ccccc3)n[n+]2-c2ccc(F)cc2)c(C)c1C,i,16*,-37,i,i,-3,128*,0.39,99%*,134%*,KCNQ1 APC inh=+
CCOC(=O)c1ccc(NC(=O)COc2ccc(CNCCO)cc2OCC)cc1,i,i,-7,i,i,1.5,nt,nt,nt,nt,
O=c1[nH]c2ccsc2c(=O)n1CCO,i,i,-4,i,i,-1.4,nt,nt,nt,nt,
CC1(C)Cc2c(C#N)c(SCCOc3ccccc3)nc(N3CCOCC3)c2CO1,-9.4*,7*,-21,i,i,0.02,84*,0.45,65%*,164%*,
COC(=O)c1cc(OC)c(OC)cc1NC(=S)Nc1cccc(Cl)c1,i,7*,-6,i,i,-0.03,60*,0.51,i,i,
Cc1ccc(NC(=O)c2sc3nc(C)nc(N4CCN(c5ccccn5)CC4)c3c2C)c(C)c1,i,8*,-13,i,i,0.54,84*,0.46,97%*,98%*,
SMILES,KCNK3 inh,KCNQ1 block,hERG rescue,KCNK9 block,KCNQ1 act,Kir21 block,KCNQ1 block val,CHO Tl flux,KCNQ2 inh,KCNQ1 KCNE1 spec,others
O=C(NC(=S)Nc1ccc2c(c1)OCCO2)c1ccccc1,i,i,-10,i,i,0.85,nt,nt,nt,nt,
Cc1cc(C)nc(N2CCC(C(=O)N3CCN(c4cc(Cl)ccc4C)CC3)CC2)n1,i,9*,-14,i,i,1.3,140*,0.46,111%*,176%*,KCNQ1 APC inh=i
OCCCc1nc2n(n1)C(c1ccccc1)C=C(c1ccc(F)cc1)N2 (centres undefined),i,i,-16,i,i,-0.92,nt,nt,nt,nt,
O=C(c1cnn(C(=O)c2ccco2)c1)c1ccccc1O,i,nt,nt,nt,nt,nt,nt,nt,nt,nt,
NC(=O)c1cc(S(=O)(=O)NCc2ccc(Br)cc2)cs1,i,i,-2,i,i,0.05,nt,nt,nt,nt,
Cc1nc(N2CCN(c3ccccn3)CC2)c2c(C)c(C(=O)Nc3ccc(Br)cc3C)sc2n1,i,7*,-13,i,i,-0.89,82*,0.45,98%*,104%*,
Cc1ccc(-c2ccc(SCC(=O)c3ccccc3)nn2)cc1,i,i,-7,i,i,3.7,nt,nt,nt,nt,
O=C(CC12CC3CC(CC(C3)C1)C2)N/N=C/c1ccncc1,i,i,-12,i,i,0.44,nt,nt,nt,nt,
COC(=O)c1c(C)oc2ccc(N(C(=O)c3ccncc3)S(=O)(=O)c3ccc(C)cc3C)cc12,i,9*,-11,i,i,-0.63,135*,0.39,127%*,131%*,KCNQ1 APC inh=i

# Screens from PubChem.
